NPY-Y2 antag – NPY-Y2 receptor antagonists, primary screen, cell-based | Neuropeptide Y receptor type 2 (Homo sapiens), P49146 | NPY-Y2 expressing cells, antagonist mode | inhibition, % at 2.7 µM | 0.99% of 140,000 active | AID 793, 2007;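 further: 0% = vehicle with agonist challenge and 100% = reference antagonist with challenge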
Target sequence (P49146 whole entry, looked up): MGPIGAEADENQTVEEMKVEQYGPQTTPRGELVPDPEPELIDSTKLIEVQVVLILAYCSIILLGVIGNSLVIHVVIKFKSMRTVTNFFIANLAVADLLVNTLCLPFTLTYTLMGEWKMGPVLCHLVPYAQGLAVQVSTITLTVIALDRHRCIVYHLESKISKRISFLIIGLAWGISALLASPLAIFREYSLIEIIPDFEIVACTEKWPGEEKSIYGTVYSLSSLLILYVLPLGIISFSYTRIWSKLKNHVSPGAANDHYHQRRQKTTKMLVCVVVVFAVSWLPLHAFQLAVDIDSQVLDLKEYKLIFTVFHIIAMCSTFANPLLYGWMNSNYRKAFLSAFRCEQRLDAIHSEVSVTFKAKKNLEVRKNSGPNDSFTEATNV
RAM network inh – inhibitors of the yeast RAM network, primary screen, dse1pr::URA3 reporter, 5-FOA selection. S. cerevisiae dse1pr::URA3 reporter, 5-FOA growth OD615, 2 d; analog-sensitive cbk1-as2 kinase mutant strain. inhibition, % at 50 µM. 1.8% of 190,000 active. AID 868, 2007;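 active means inhibition above a set limit, 3 SD over mean compound inhibition, cut at about 8.4% in these data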;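 further: 0% = DMSO-only wells with no growth and 100% = 10 µM 1-NA-PP1 full growth; inhibition rescues growth on 5-FOA so higher OD means more RAM inhibition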
NPY Y1 blocker – NPY-Y1 receptor antagonists, primary screen, cell-based; Neuropeptide Y receptor type 1 (Homo sapiens), P25929; HEK293-CNG Y1 cells, membrane potential fluorescence; NPY at EC95, then isoproterenol; inhibition, % at 3.6 µM; 1% of 200,000 active;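 active means inhibition above the campaign mean inhibition of all tested compounds plus 3 SD, cut at about 20% in these data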;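 further: 0% = DMSO wells given NPY plus isoproterenol and 100% = isoproterenol alone without NPY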
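Test system: HEK293 cells co-expressing NPY Y1 receptor and cyclic-nucleotide gated channel; Also added: NPY (25 nM), isoproterenol (1 µM), Ro 20-1724 (25 µM); Compound dosing: one concentration, 3.6 µM, in 0.4% DMSO; Timing: dye 3 h, compound 60 min room temperature, stimulation 45 min; Technique: Membrane-potential fluorescent dye readout.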
NPY1 pot ag – NPY-Y1 receptor potentiators or agonists, primary screen, cell-based. 0.37% of 220,000 active. AID 1304, 2008. activation, % at 3.6 µM. NPY-Y1 expressing cells, potentiator/agonist activation. Neuropeptide Y receptor type 1 (Homo sapiens), P25929; in the data active means activation above about 33%, passing the limit was not always enough;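 further: cells stimulated with NPY at EC10 then isoproterenol at EC100; 0% = low agonist plus stimulus and 100% = saturating agonist plus stimulus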
WT yeast gro inh – growth inhibition of WT strain, primary screen, mitochondrial fusion inhibitor project, WT and mutant strains, chemical genetic; 2.1% of 190,000 active; mitochondrial fusion phenotypic screen; inhibition, % at 10 µM; in the data active means inhibition above about 58%; tested in S. cerevisiae
NPY2 pot ag – NPY-Y2 potentiators or agonists, primary screen, cell-based; cells expressing NPY-Y2, potentiator/agonist read-out; activation, % at 3.6 µM; 0.45% of 220,000 active; Neuropeptide Y receptor type 2 (Homo sapiens), P49146; in the data active means activation above about 27%;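 further: cells stimulated with NPY near EC25 plus isoproterenol at EC100; 0% = vehicle plus submaximal agonist and 100% = vehicle plus saturating agonist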
NPY1 antag conf – NPY-Y1 receptor antagonists, retest of hits, confirmation, HEK293-CNG cells, membrane potential fluorescence, triplicate; AID 1254, 2008; 21% of 1,200 active; cAMP; NPY challenge against isoproterenol-raised cAMP; inhibition, % at 3.6 µM; shares compounds with NPY Y1 blocker; in the data active means inhibition above about 20%;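 further: 0% = vehicle with agonist plus stimulus and 100% = stimulus alone without agonist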
NPY2 antag ctr – NPY-Y2 receptor antagonists, selectivity check, confirmation, counter-screen for NPY-Y1 antagonist project, HEK293-CNG cells, membrane potential fluorescence, triplicate; inhibition, % at 3.6 µM; 28% of 1,200 active; antagonism; cells given NPY, then isoproterenol; shares compounds with NPY Y1 blocker;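 further: 0% = DMSO with agonist challenge and 100% = reference antagonist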
An asterisk follows results filed as active. Only some compounds are listed: those with a hit (about 4.9% of all), similar ones and a draw of the others. Unless noted, no stated cut-off is given here; in the data, active means inhibition above about 17%; inactive means the rest.

COc1cc(NC(=O)c2ccco2)c(C(=O)OCC(=O)Nc2ncc(Cl)cc2Cl)cc1OC was read as NPY-Y2 antag 1, RAM network inh 2, NPY Y1 blocker -3, NPY1 pot ag -27, WT yeast gro inh -12 and NPY2 pot ag -19.
For c1ccc2c(c1)CC/C2=N/Nc1nc2ccccc2[nH]1 the results were RAM network inh 2, NPY Y1 blocker 26*, NPY1 pot ag -37, WT yeast gro inh 77*, NPY2 pot ag -11, NPY1 antag conf 20* and NPY2 antag ctr 21*.
Screening COc1ccc(-c2cc(C(=O)N3CC4(C)CC3CC(C)(C)C4)no2)cc1 (configuration not stated) returned NPY-Y2 antag -1, RAM network inh 1, NPY Y1 blocker 5, NPY1 pot ag -9, WT yeast gro inh 20 and NPY2 pot ag 15.
For Cc1ccc(-c2nn(C)c(=O)c3ccccc23)cc1CNC(=O)CN1CCOCC1 the results were NPY-Y2 antag 0, RAM network inh 4, NPY Y1 blocker -1, NPY1 pot ag -7, WT yeast gro inh 3 and NPY2 pot ag -7.
`O=C(NCc1nnc(SCc2ccc(F)cc2)n1-c1ccccc1)C12CC3CC(CC(C3)C1)C2` gave NPY-Y2 antag 5, RAM network inh 1, NPY Y1 blocker 3, NPY1 pot ag 0, WT yeast gro inh 14 and NPY2 pot ag -5.
COc1ccc(OC)c(/C=c2\sc3nc(-c4cccs4)nn3c2=O)c1 was read as NPY-Y2 antag 5, RAM network inh 4, NPY Y1 blocker 20*, NPY1 pot ag -32, WT yeast gro inh 8, NPY2 pot ag -9, NPY1 antag conf 3 and NPY2 antag ctr 2.
`COc1ccc(CNCCc2ccccc2)cc1OCC(N)=O` gave NPY-Y2 antag 2, RAM network inh 1, NPY Y1 blocker 3, NPY1 pot ag -3, WT yeast gro inh 52 and NPY2 pot ag -9.
Cc1c(Cl)cccc1NC(=O)CSc1nnc(CCNC(=O)OC(C)(C)C)o1 was read as NPY-Y2 antag 3, RAM network inh 0, NPY Y1 blocker 3, NPY1 pot ag -17, WT yeast gro inh -5 and NPY2 pot ag 4.
`CC1(C(=O)OCC(=O)Nc2cccc(S(=O)(=O)NC3=NCCCCC3)c2)CC1(Cl)Cl` (configuration not stated) gave RAM network inh 0, NPY Y1 blocker 1, NPY1 pot ag -15, WT yeast gro inh -12 and NPY2 pot ag -7.
`O=C(Cn1c(C(F)(F)F)nc2ccccc21)Nc1ccccc1N1CCOCC1` gave NPY-Y2 antag 1, RAM network inh 1, NPY Y1 blocker 10, NPY1 pot ag 9, WT yeast gro inh 5 and NPY2 pot ag -31.
`CCOC(=O)c1[nH]c(C)c(C(=O)OCC(=O)NC(=O)NC(C)(C)C)c1C` gave NPY-Y2 antag 0, RAM network inh 4, NPY Y1 blocker 21*, NPY1 pot ag -7, WT yeast gro inh 4, NPY2 pot ag -8, NPY1 antag conf 0 and NPY2 antag ctr 2.
`O=C(Nc1ccc(C(F)(F)F)cc1Cl)c1ccc(Cn2cc(Br)cn2)o1` gave NPY-Y2 antag 8, RAM network inh 8, NPY Y1 blocker 22*, NPY1 pot ag -52, WT yeast gro inh 13, NPY2 pot ag -23, NPY1 antag conf 7 and NPY2 antag ctr 8.
Screening Cn1c(SCC(=O)N2CCc3ccccc32)nnc1C1CC1 returned NPY-Y2 antag 1, RAM network inh 0, NPY Y1 blocker 1, NPY1 pot ag 11, WT yeast gro inh -3 and NPY2 pot ag 13.
Screening NC(=O)COC(=O)CSc1ccc2ccccc2c1 returned RAM network inh -1, NPY Y1 blocker 22*, NPY1 pot ag -39, WT yeast gro inh -16, NPY2 pot ag -34, NPY1 antag conf 17 and NPY2 antag ctr 14.
CC(C)OCCCNC(=O)c1c(N)n(/N=C/c2cccs2)c2nc3ccccc3nc12 was read as NPY-Y2 antag 9, RAM network inh 11*, NPY Y1 blocker 25*, NPY1 pot ag 14, WT yeast gro inh 15, NPY2 pot ag 10, NPY1 antag conf 17 and NPY2 antag ctr 16.
Cc1ccc(C)c(NC(=O)/C(C#N)=C/c2cn(CC(=O)NCc3ccco3)c3ccccc23)c1 was read as NPY-Y2 antag 2, RAM network inh 6, NPY Y1 blocker 12, NPY1 pot ag -4, WT yeast gro inh 0 and NPY2 pot ag 11.
For O=C(Nc1ccc(F)cc1)c1sc2cc(C(F)(F)F)cnc2c1-c1cccs1 the results were NPY-Y2 antag 8, RAM network inh 3, NPY Y1 blocker 23*, NPY1 pot ag -68, WT yeast gro inh 11, NPY2 pot ag -36, NPY1 antag conf 12 and NPY2 antag ctr 17.
For CCN(CC)S(=O)(=O)c1ccc(Oc2ccc(S(=O)(=O)N(CC)CC)cc2)cc1 the results were NPY-Y2 antag 4, RAM network inh 7, NPY Y1 blocker 32*, NPY1 pot ag -20, WT yeast gro inh -11, NPY2 pot ag -3, NPY1 antag conf 21* and NPY2 antag ctr 13.
`C[C@]12CC[C@@H]3c4ccc(O)cc4CC[C@H]3[C@@H]1CCC2=O` gave NPY-Y2 antag 0, RAM network inh 4, NPY Y1 blocker 2, NPY1 pot ag 0, WT yeast gro inh -8 and NPY2 pot ag 1.
`Cc1cc(Cl)ccc1OCC(=O)N1CC(C)CC(C)C1` (configuration not stated) gave NPY-Y2 antag 12, RAM network inh -1, NPY Y1 blocker 4, NPY1 pot ag -20, WT yeast gro inh -5 and NPY2 pot ag -3.
`CCC(=O)Nc1cc(Cl)ccc1N1CCN(C(=O)CC)CC1` gave NPY-Y2 antag 12, RAM network inh 0, NPY Y1 blocker 14, NPY1 pot ag -13, WT yeast gro inh 7 and NPY2 pot ag -8.
Screening CC1CCN(CCCn2c(SCC(=O)Nc3ccccc3Cl)nc3ccccc3c2=O)CC1 returned RAM network inh 3, NPY Y1 blocker 31*, NPY1 pot ag -39, WT yeast gro inh 12, NPY2 pot ag -15, NPY1 antag conf 25* and NPY2 antag ctr 24*.
